Source: ChEMBL document CHEMBL2169868, “Flavone-based novel antidiabetic and antidyslipidemic agents” (J Med Chem, 2012)
Blank lines part the entries; values can stand above or below the compound they belong to. Activity calls are given as the source filed them. No cut-off for these calls is given here.

What was measured:
Syrian golden hamster [1] = test: Antidyslipidemic activity in high fructose and high-fat diet fed dyslipidemic Syrian golden hamster model assessed as increase in HDL-cholesterol level at 100 mg/kg/day for 7 days; format: functional, Mesocricetus auratus
Rattus norvegicus [2] = test: Antihyperlipidemic activity in Triton-induced dyslipidemic Wistar rat model assessed as reduction in cholesterol level at 100 mg/kg, po; format: functional; parameters: scale not given: the % may be the effect or the level left
Procedure, shortened: (§1)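 Male Wistar rats, 8−10 weeks, about 160 g, fed normal pellet diet. Triton X-100 given at 400 mg/kg ip; compound given orally in 1% gum acacia. Retro-orbital blood taken 18 h after Triton and serum separated at 1500g for 10 min. TG and cholesterol measured by kit. Mean % change versus dyslipidemic control, 5 animals.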

Mus musculus [3] = test: Antihyperglycemic activity in diabetic C57BL/KsJ db/db mouse model assessed as reduction in hyperglycemia at 25 mg/kg, po qd for 10 days; format: functional; parameters: scale not given: the % may be the effect or the level left
Procedure, shortened: (§2)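 db/db mice (C57BL/KsJ, 12−18 weeks, 40−50 g, glucose 200−350 mg/dL), housed at 23 ± 2.0 °C on a 12 h light cycle. Oral dosing daily for 10 days. Blood glucose checked each morning through day 9. Body weight recorded daily from day 1 to day 10. Mean % change versus vehicle, 5 mice per group; Student t test.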

Syrian golden hamster [4] = test: Antidyslipidemic activity in high fructose and high-fat diet fed dyslipidemic Syrian golden hamster model assessed as reduction in body weight at 100 mg/kg/day for 7 days; format: functional, organism-based; conditions: Mesocricetus auratus
Procedure, shortened: (§3)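 Syrian golden hamsters fed high-fructose high-fat diet; oral dosing in 1% gum acacia at 10, 30, 100 mg/kg (or 25 mg/kg) for 7 days, sham control given vehicle; plasma TG, cholesterol, LDL-C, HDL-C, glycerol and NEFA (kits), lipoprotein lipase activity and body weight; % change versus HFD control, six hamsters per group.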

Syrian golden hamster [5] = test: Antidyslipidemic activity in high fructose and high-fat diet fed dyslipidemic Syrian golden hamster model assessed as reduction in cholesterol level at 100 mg/kg/day for 7 days; format: functional, Mesocricetus auratus; parameters: scale not given: the % may be the effect or the level left
Rattus norvegicus [6] = test: Antidiabetic activity in sucrose loaded Wistar rat model assessed as reduction in glucose levels at 100 mg/kg, po; format: functional; parameters: scale not given: the % may be the effect or the level left
Mus musculus [7] = test: Antihyperglycemic activity in diabetic C57BL/KsJ db/db mouse model assessed as reduction in plasma insulin level in hyperglycemia at 25 mg/kg, po qd for 10 days; format: functional; parameters: scale not given: the % may be the effect or the level left
Procedure, shortened: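 db/db mice dosed orally every day for 10 days. On day 11, retro-orbital blood was drawn and plasma insulin measured. Mean % change versus vehicle-treated control, 5 mice per group; Student t test.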

Rattus norvegicus [8] = test: Antihyperlipidemic activity in Triton-induced dyslipidemic Wistar rat model assessed as reduction in triglyceride level at 100 mg/kg, po; format: functional; parameters: scale not given: the % may be the effect or the level left; procedure, shortened: as §1
Syrian golden hamster [9] = test: Antidyslipidemic activity in high fructose and high-fat diet fed dyslipidemic Syrian golden hamster model assessed as reduction in LDL-cholesterol level at 100 mg/kg/day for 7 days; format: functional, Mesocricetus auratus; parameters: scale not given: the % may be the effect or the level left; procedure, shortened: as §3
Mus musculus [10] = test: Antidyslipidemic activity in diabetic C57BL/KsJ db/db mouse model assessed as reduction in plasma triglyceride level at 25 mg/kg, po qd for 10 days; format: functional; parameters: scale not given: the % may be the effect or the level left
Procedure, shortened: (§4)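 db/db mice (blood glucose 200−350, TG 170−250, cholesterol 170−250, HDL-C 32−40 mg/dL) dosed orally at 25 mg/kg daily for 10 days; retro-orbital blood taken on day 11 for plasma TG, cholesterol and HDL-C (and HDL-C/CHOL ratio); mean % change versus vehicle control, 5 mice per group; Student t test.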

Rattus norvegicus [11] = test: Antihyperlipidemic activity in Triton-induced dyslipidemic Wistar rat model assessed as reduction in phospholipid level at 100 mg/kg, po; format: functional; parameters: scale not given: the % may be the effect or the level left; procedure, shortened: as §1
Syrian golden hamster [12] = test: Antidyslipidemic activity in high fructose and high-fat diet fed dyslipidemic Syrian golden hamster model assessed as reduction in triglyceride level at 100 mg/kg/day for 7 days; format: functional, Mesocricetus auratus; parameters: scale not given: the % may be the effect or the level left; procedure, shortened: as §3
Mus musculus [13] = test: Antidyslipidemic activity in diabetic C57BL/KsJ db/db mouse model assessed as reduction in plasma cholesterol level at 25 mg/kg, po qd for 10 days; format: functional; parameters: scale not given: the % may be the effect or the level left; procedure, shortened: as §4
Mus musculus [14] = test: Antihyperglycemic activity in diabetic C57BL/KsJ db/db mouse model assessed as improvement in glucose tolerance in hyperglycemia at 25 mg/kg, po qd for 10 days; format: functional
Procedure, shortened: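 Male/female C57BL/KsJ db/db mice, 12−18 weeks, 40−50 g, selected for glucose 200−350 mg/dL. Oral dosing daily for 10 days. OGTT on day 10 after an overnight fast: compound at −30 min, then 3 g/kg oral glucose at 0 min. Glucose read at 30, 60, 90 and 120 min. AUC taken versus vehicle, 5 mice per group.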

Mus musculus [15] = test: Antidyslipidemic activity in diabetic C57BL/KsJ db/db mouse model assessed as increase in plasma HDL-cholesterol level at 25 mg/kg, po qd for 10 days; format: functional; procedure, shortened: as §4
Mus musculus [16] = test: Antidyslipidemic activity in diabetic C57BL/KsJ db/db mouse model assessed as increase in plasma HDL-C/cholesterol ratio at 25 mg/kg, po qd for 10 days; format: functional; procedure, shortened: as §4
Mus musculus [17] = test: Reduction in body weight in diabetic C57BL/KsJ db/db mouse model in hyperglycemia at 25 mg/kg, po qd for 10 days relative to untreated control; format: functional; procedure, shortened: as §2
Mus musculus [18] = test: Antidiabetic activity in diabetic C57BL/KsJ db/db mouse model assessed as improvement in glucose tolerance in hyperglycemia at 1 mg/kg, po measured 2 hrs post dose; format: functional
Mus musculus [19] = test: Antidiabetic activity in diabetic C57BL/KsJ db/db mouse model assessed as improvement in glucose tolerance in hyperglycemia at 3 mg/kg, po measured 2 hrs post dose; format: functional
Mus musculus [20] = test: Antidiabetic activity in diabetic C57BL/KsJ db/db mouse model assessed as improvement in glucose tolerance in hyperglycemia at 10 mg/kg, po measured 2 hrs post dose; format: functional
[21] = Mean residence time in Sprague-Dawley rat at 2.5 mg/kg, iv by LC-MS/MS method; format: ADME, organism-based; parameters: dose 2.5 mg/kg, route intravenous; conditions: in vivo
Procedure, shortened: (§5)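 Male Sprague−Dawley rats given a single 2.5 mg/kg iv dose; one formulation was DMF/PG/water (2:4:4), 0.2 μ filtered. Blood drawn from 0.08 to 48 h. Plasma assayed by LC-MS/MS with linear range 0.78−400 ng/mL.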

Rattus norvegicus [22] = test: AUC in Sprague-Dawley rat at 25 mg/kg, po by LC-MS/MS method; conditions: in vivo
Mus musculus [23] = test: Antidiabetic activity in diabetic C57BL/KsJ db/db mouse model assessed as improvement in glucose tolerance in hyperglycemia at 25 mg/kg, po measured 2 hrs post dose; format: functional
Rattus norvegicus [24] = test: Volume of distribution in Sprague-Dawley rat at 25 mg/kg, po by LC-MS/MS method; format: ADME, organism-based; parameters: dose 25 mg/kg, route oral; conditions: in vivo
Procedure, shortened: (§6)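 Male Sprague−Dawley rats given a single 25 mg/kg oral dose (aqueous 0.5% methyl cellulose suspension for one compound). Blood drawn from 0.08 to 48 h. LC-MS/MS, linear range 0.78−400 ng/mL.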

[25] = Cmax in Sprague-Dawley rat at 2.5 mg/kg, iv by LC-MS/MS method; format: ADME, organism-based; parameters: dose 2.5 mg/kg, route intravenous; conditions: in vivo; procedure, shortened: as §5
[26] = Mean residence time in Sprague-Dawley rat at 25 mg/kg, po by LC-MS/MS method; format: ADME, organism-based; parameters: dose 25 mg/kg, route oral; conditions: in vivo; procedure, shortened: as §6
[27] = Tmax in Sprague-Dawley rat at 25 mg/kg, po by LC-MS/MS method; format: ADME, organism-based; parameters: dose 25 mg/kg, route oral; conditions: in vivo; procedure, shortened: as §6
[28] = Volume of distribution in Sprague-Dawley rat at 2.5 mg/kg, iv by LC-MS/MS method; format: ADME, organism-based; parameters: dose 2.5 mg/kg, route intravenous; conditions: in vivo; procedure, shortened: as §5
Mus musculus [29] = test: Antidiabetic activity in diabetic C57BL/KsJ db/db mouse model assessed as improvement in glucose tolerance in hyperglycemia at 100 mg/kg, po measured 2 hrs post dose; format: functional
Mus musculus [30] = test: Antidiabetic activity in diabetic C57BL/KsJ db/db mouse model assessed as reduction in postprandial glucose level in hyperglycemia at 3 mg/kg, po measured 2 hrs post dose; format: functional; parameters: scale not given: the % may be the effect or the level left
Procedure, shortened: (§7)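 db/db mice (C57BL/KsJ, 12−18 weeks, 40−50 g; selected by glucose 200−350 mg/dL) dosed orally daily for 10 consecutive days at 1, 3, 10, 25 or 50 mg/kg; postprandial blood glucose profile recorded on day 6 with food access interrupted; mean % change versus vehicle in 5 animals per group; Student t test.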

[31] = Plasma clearance in Sprague-Dawley rat at 2.5 mg/kg, iv by LC-MS/MS method; format: ADME, organism-based; parameters: dose 2.5 mg/kg, route intravenous; procedure, shortened: as §5
Rattus norvegicus [32] = test: AUC in Sprague-Dawley rat at 2.5 mg/kg, iv by LC-MS/MS method; conditions: in vivo
[33] = Oral bioavailability in Sprague-Dawley rat at 25 mg/kg by LC-MS/MS method; format: ADME, organism-based; conditions: in vivo; procedure, shortened: as §6
Mus musculus [34] = test: Antidiabetic activity in diabetic C57BL/KsJ db/db mouse model assessed as reduction in postprandial glucose level in hyperglycemia at 25 mg/kg, po measured 2 hrs post dose; format: functional; parameters: scale not given: the % may be the effect or the level left; procedure, shortened: as §7
[35] = Plasma clearance in Sprague-Dawley rat at 25 mg/kg, po by LC-MS/MS method; format: ADME, organism-based; parameters: dose 25 mg/kg, route oral; procedure, shortened: as §6
Mus musculus [36] = test: Antidiabetic activity in diabetic C57BL/KsJ db/db mouse model assessed as reduction in postprandial glucose level in hyperglycemia at 1 mg/kg, po measured 2 hrs post dose; format: functional; parameters: scale not given: the % may be the effect or the level left; procedure, shortened: as §7
[37] = Cmax in Sprague-Dawley rat at 25 mg/kg, po by LC-MS/MS method; format: ADME, organism-based; parameters: dose 25 mg/kg, route oral; conditions: in vivo; procedure, shortened: as §6
[38] = Elimination half life in Sprague-Dawley rat at 2.5 mg/kg, iv by LC-MS/MS method; format: ADME, organism-based; parameters: dose 2.5 mg/kg, route intravenous; conditions: in vivo, read-out: beta t1/2 (converted); procedure, shortened: as §5
[39] = Elimination half life in Sprague-Dawley rat at 25 mg/kg, po by LC-MS/MS method; format: ADME, organism-based; parameters: dose 25 mg/kg, route oral; conditions: in vivo, read-out: beta t1/2 (converted); procedure, shortened: as §6
Mus musculus [40] = test: Antidiabetic activity in diabetic C57BL/KsJ db/db mouse model assessed as reduction in postprandial glucose level in hyperglycemia at 10 mg/kg, po measured 2 hrs post dose; format: functional; parameters: scale not given: the % may be the effect or the level left; procedure, shortened: as §7
Mus musculus [41] = test: Antidiabetic activity in diabetic C57BL/KsJ db/db mouse model assessed as reduction in postprandial glucose level in hyperglycemia at 50 mg/kg, po measured 2 hrs post dose; parameters: scale not given: the % may be the effect or the level left

Structure (SMILES): CC(C)NCC(O)COc1ccc2c(=O)cc(-c3cc(O)cc(O)c3)oc2c1 (racemic)
Activity (Syrian golden hamster [1]): 14.9%
Activity (Rattus norvegicus [2]): 32%
Activity (Mus musculus [3]): 39.5%
Activity (Syrian golden hamster [4]): Active
Activity (Syrian golden hamster [5]): 13.8%
Activity (Rattus norvegicus [6]): 29%
Activity (Mus musculus [7]): 22.3%
Activity (Rattus norvegicus [8]): 32%
Activity (Syrian golden hamster [9]): 47.7%
Activity (Mus musculus [10]): 14.2%
Activity (Rattus norvegicus [11]): 28%
Activity (Syrian golden hamster [12]): 48.9%
Activity (Mus musculus [13]): 15.3%
Activity (Mus musculus [14]): 33.2%
Activity (Mus musculus [15]): 11.8%
Percent increase in HDL-C/cholesterol ratio vs vehicle (Mus musculus [16]): 32.1
Activity (Mus musculus [17]): inactive

MRT [21]: 4.9 h
AUC (Rattus norvegicus [22]): 39.5 ng·h/mL
Vd (Rattus norvegicus [24]): 16.18 L/kg
Cmax [25]: 1810 ng/mL
MRT [26]: 5.96 h
Tmax [27]: 19.8 min
Vd [28]: 16.2 L/kg
clearance [31]: 55 mL/min/kg
AUC (Rattus norvegicus [32]): 756 ng·h/mL
bioavailability [33]: 0.52%
CL/F [35]: 54.5 mL/min/kg
Cmax [37]: 21.2 ng/mL
half-life [38]: 290 min
half-life [39]: 203 min
Structure (SMILES): CC(C)NC[C@H](O)COc1ccc2c(=O)cc(-c3cc(O)cc(O)c3)oc2c1
Activity (Mus musculus [18]): 12%
Activity (Mus musculus [19]): 19.7%
Activity (Mus musculus [20]): 30.7%
Activity (Mus musculus [23]): 41.1%
Activity (Mus musculus [3]): 45.6%
Activity (Mus musculus [29]): 49.2%
Activity (Mus musculus [7]): 39.2%
Activity (Mus musculus [10]): 21%
Activity (Mus musculus [30]): 27.1%
Activity (Mus musculus [34]): 31.6%
Activity (Mus musculus [13]): 27%
Activity (Mus musculus [36]): 12.1%
Activity (Mus musculus [14]): 29.7%
Activity (Mus musculus [15]): 23.1%
Activity (Mus musculus [40]): 31.2%
Percent increase in HDL-C/cholesterol ratio vs vehicle (Mus musculus [16]): 68.7
Activity (Mus musculus [41]): 35.4%
Activity (Mus musculus [17]): inactive
